Measured values of several laboratories.
Lines come from different studies, so protocols differ.
PTGS2: Prostaglandin G/H synthase 2 (PTGS2, Homo sapiens, UniProt P35354)
Dipeptidyl peptidase 2: Dipeptidyl peptidase 2 (Homo sapiens, UniProt Q9UHL4)
CASP7: Caspase-7 (CASP7, Homo sapiens, UniProt P55210)

Compound	target	observed	action	technique	tested at	inhibition [%]
CS(=O)(=O)c1ccc(-c2ncc(Cl)cc2-c2nc3ccccc3s2)cc1	PTGS2	enzyme activity	inhibitor	absorbance	10 µM	98
N#Cc1ccc(NCCNCC(=O)N2N=CCC2C#N)nc1 (stereo not drawn)	Dipeptidyl peptidase 2	enzyme activity	inhibitor		100 µM	77
COc1cc(Nc2ncc(F)c(Nc3ccc4c(n3)NC(=O)C(C)(C)O4)n2)cc(OC)c1OC	Serine/threonine-protein kinase pim-3 (PIM3, Homo sapiens, UniProt Q86V86)	binding		competition with immobilised ligand	10 µM	38
O=C(Nc1cccnn1)N1CCN([C@@H]2CCOc3cc(C(F)(F)F)ccc32)CC1	Glucagon receptor (GCGR, Homo sapiens, UniProt P47871)	cell-free assay			20 µM	-1
CN(C)Cc1ccc(-c2nc3ccccc3s2)c(-c2cccc(O)c2)c1	PTGS2	enzyme activity	inhibitor	absorbance	10 µM	1
CC(C)Cn1cnc2c(N)nc3ccccc3c21	Alpha-1D adrenergic receptor (ADRA1D, Homo sapiens, UniProt P25100)	ligand displacement		radioligand	10 µM	76
N=C(N)c1ccc2cc(OC(=O)c3ccc(N=C(N)N)cc3)ccc2c1	Dipeptidyl peptidase 2	enzyme activity	inhibitor		10 µM	29
CCN(CC)CCCC[C@H](NC(=O)[C@H](CC(C)C)NC(=O)[C@H](C)NC(=O)[C@H](Cc1ccccc1)NC(=O)c1ccc(C(C)(C)C)cc1)C(=O)N[C@@H](CO)C(=O)OC	5-hydroxytryptamine receptor 1B (Htr1b, Rattus norvegicus, UniProt P28564)	ligand displacement		radioligand	10 µM	-11
CC(C)C[C@H](NC(=O)[C@H](Cc1ccccc1)NC(=O)c1cnccn1)B(O)O	Serine protease HTRA2, mitochondrial (HTRA2, Homo sapiens, UniProt O43464)	enzyme activity	inhibitor		33 µM	< 5
Cn1cc(-c2cccc(N3CCc4c(sc5c4CC(C)(C)C5)C3=O)c2CO)cc(Nc2ccncn2)c1=O	Protein kinase C zeta type (PRKCZ, Homo sapiens, UniProt Q05513)	enzyme activity	inhibitor		1 µM	10
CN(C)Cc1ccc(-c2nc3ccccc3s2)c(-c2ccc(O)cc2)c1	PTGS2	enzyme activity	inhibitor	absorbance	10 µM	0
CC(C)N1CCC[C@H]1CNC(=O)c1cn(C2CCCC2)c(=O)c2c1c1ccccc1n2C	Neuropeptide Y receptor type 2 (NPY2R, Homo sapiens, UniProt P49146)	ligand displacement		radioligand	10 µM	3
C#Cc1n[nH]c2c(-c3cn(C(C)c4ccccn4)c(=O)[nH]c3=O)cc(F)cc12 (stereo not drawn)	Platelet-derived growth factor receptor beta (PDGFRB, Homo sapiens, UniProt P09619)	enzyme activity	inhibitor		1 µM	6.6
CC(=O)N[C@@H](CC(=O)O)C(=O)N[C@@H](CC(N)=O)C(=O)N[C@@H](CC(C)C)C(=O)N[C@H](C=O)CC(=O)O	CASP7	enzyme activity	inhibitor		0.5 µM	89
NS(=O)(=O)c1ccc(-c2ncc(Cl)cc2-c2nc3ccccc3s2)cc1	PTGS2	enzyme activity	inhibitor	absorbance	10 µM	100
Cn1cc(-c2cc(F)cc(N3CCn4c(cc5c4CCCC5)C3=O)c2CO)cc(Nc2ccc(N3CCN(C4COC4)CC3)cn2)c1=O	Dual specificity tyrosine-phosphorylation-regulated kinase 3 (DYRK3, Homo sapiens, UniProt O43781)	enzyme activity	inhibitor		0.1 µM	5
Cc1ccc(-c2nc3ccccc3s2)c(-c2cccc(O)c2)c1	PTGS2	enzyme activity	inhibitor	absorbance	10 µM	29
CN(C)C(=O)COC(=O)Cc1ccc(OC(=O)c2ccc(NC(=N)N)cc2)cc1	Dipeptidyl peptidase 2	enzyme activity	inhibitor		10 µM	20
Nc1ccc(-c2nc3ccccc3s2)c(-c2cccc(O)c2)c1	PTGS2	enzyme activity	inhibitor	absorbance	10 µM	33.3
CCOC(=O)c1ccc(OC(=O)CCCCCNC(=N)N)cc1	CASP7	enzyme activity	inhibitor		10 µM	1
C1=Cc2ccccc2Nc2ccccc21	Dihydrofolate reductase (folA, Escherichia coli, UniProt P0ABQ4)	enzyme activity	inhibitor		1 mM	~87
